Assay outcomes as filed in PubChem BioAssay.
STAT3 activator: increases IL-6 driven STAT3 reporter signal; U3A cells, IL-6 STAT3-luciferase reporter, luminescence; 100% = signal with IL-6 EC80 alone; activation (% of control), % at 5.6 µM; 190,000 tested, 0.91% active;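 active = activation above the screen-wide mean of compound activation plus 3 SD, cut at about 130% in these data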;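 also: 0% = background luminescence of wells with medium and substrate only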
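System – human U3A cells carrying STAT3-luciferase construct · Probe or stimulus – Interleukin-6, 33 ng/mL · Schedule – compound 1 h, then IL-6 6 h at 37 °C · Signal – luminescence from STAT3-driven luciferase reporter · Evaluation – percent of IL-6-only median luminescence · Benchmarks – IL-6-only high control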
STAT1 act: increases IFN-gamma driven STAT1 reporter signal | NIH 3T3 STAT1-luciferase reporter, luminescence; 100% = IFN-gamma alone, no compound | activation (% of control), % at 5.5 µM | 200,000 tested, 2.6% active | AID 932;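 active = activation above the screen-wide mean activation plus 3 SD, cut at about 130% in these data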;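 also: raw ratio to IFN-gamma control signal so 100% means no change and 0% no light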
NF-kB expr up: compounds increasing NF-kB expression in human neuronal cells; NF-kB reporter expression; active compounds read high; fold change at 12.5 µM; 190,000 tested, 1.6% active; AID 1239; in the data active = fold change above about 3.3
APP 5'UTR act: APP 5'UTR luciferase reporter activation. SH-SY5Y APP 5'UTR luciferase reporter, luminescence; zero percent = DMSO vehicle wells. 190,000 tested, 1% active. AID 1276. activation, % at 2 µM;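 active = activation above a set limit, based on mean plus 3 SD of controls, cut at about 140% in these data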
STAT1 blocker: reduces IFN-gamma driven STAT1 reporter signal; inhibition, % at 5.5 µM; 200,000 tested, 0.35% active; AID 920; NIH 3T3 STAT1-luciferase reporter, luminescence;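 active = inhibition above a set limit, the mean inhibition across all tested compounds plus 3 SD, cut at about 34% in these data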;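 also: 0% = IFN-gamma with DMSO and 100% = IFN-gamma with 300 µM nifuroxazide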
STAT3 inh: reduces IL-6 driven STAT3 reporter signal. U3A cells, IL-6 STAT3-luciferase reporter, luminescence; host cell line lacks STAT1. inhibition, % at 5.5 µM. 190,000 tested, 0.89% active;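 active = inhibition above the mean inhibition across all screened compounds plus 3 SD, cut at about 44% in these data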;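 also: 0% = DMSO only wells and 100% = 100 µM nifuroxazide control wells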
The depositor's hits bear a star. Compounds with a hit are over-represented: about 5.1% of the library has one in this group of screens.

How did Cc1ccc2nc(C(Cl)(Cl)Cl)nc(N/N=C/c3ccncc3)c2c1 do in these assays?
STAT3 activator: 95; STAT1 act: 96; NF-kB expr up: 1.1; APP 5'UTR act: -1; STAT1 blocker: 2; STAT3 inh: 15

Results for CCOc1ccc(-c2nnn(CC(=O)NCc3ccc(C)cc3)n2)cc1 ?
STAT3 activator: 106; STAT1 act: 104; NF-kB expr up: 0.93; APP 5'UTR act: 6; STAT1 blocker: -6; STAT3 inh: -4

How did O=C(Nc1nc2ccc([N+](=O)[O-])cc2s1)C1CCCO1 (centres undefined) do in these assays?
STAT3 activator: 92; STAT1 act: 136*; NF-kB expr up: 2.2; APP 5'UTR act: 62; STAT1 blocker: -38; STAT3 inh: 11

What do the screens show for `Cn1nnc(-c2ccc(OCc3ccccc3F)cc2)n1`?
STAT3 activator: 80; STAT1 act: 122; NF-kB expr up: 7.8*; APP 5'UTR act: 138*; STAT1 blocker: -24; STAT3 inh: 28

How did FC(F)(F)c1cc(Oc2ccccc2Cl)nc(-c2ccccn2)n1 do in these assays?
STAT3 activator: 107; STAT1 act: 99; NF-kB expr up: 3.1; APP 5'UTR act: 5; STAT1 blocker: 1; STAT3 inh: 2

Results for O=C(CN1C(=O)S/C(=C\C=C\c2ccccc2)C1=O)Nc1cccc(O)c1 ?
STAT3 activator: 109; STAT1 act: 130*; NF-kB expr up: 3.4*; APP 5'UTR act: 16; STAT1 blocker: -33; STAT3 inh: -7

What do the screens show for `Cn1c(C(C#N)C(=O)Cc2cccc3ccccc23)nc2ccccc21` (centres undefined)?
STAT3 activator: 102; STAT1 act: 102; NF-kB expr up: 1.2; APP 5'UTR act: 11; STAT1 blocker: -3; STAT3 inh: 4

How did COc1ccc(NC(=O)c2c(NC(=O)CNCc3ccco3)sc3c2CCC3)c(OC)c1 do in these assays?
STAT3 activator: 86; STAT1 act: 100; NF-kB expr up: 1.1; APP 5'UTR act: 20; STAT1 blocker: -1; STAT3 inh: 18

What do the screens show for `O=S(=O)(CCc1nc2ccccc2s1)c1ccc(Cl)cc1`?
STAT3 activator: 99; STAT1 act: 95; NF-kB expr up: 1.1; APP 5'UTR act: -13; STAT1 blocker: 5; STAT3 inh: 6

Results for Cc1cc(OCc2ccc(C(=O)NN=C3CCCC3)cc2)ccc1Cl ?
STAT3 activator: 110; STAT1 act: 130*; NF-kB expr up: 1.3; APP 5'UTR act: -20; STAT1 blocker: -34; STAT3 inh: -7

How did COc1ccc(CCNS(=O)(=O)c2cccc3nsnc23)cc1OC do in these assays?
STAT3 activator: 99; STAT1 act: 96; NF-kB expr up: 1.2; APP 5'UTR act: 7; STAT1 blocker: 4; STAT3 inh: 5

How did COC(=O)Cc1c(C)c2ccc(OCC(C)=O)c(C)c2oc1=O do in these assays?
STAT3 activator: 112; STAT1 act: 130*; NF-kB expr up: 1.8; APP 5'UTR act: 32; STAT1 blocker: -26; STAT3 inh: -12

How did CCOC(=O)c1c(C)oc2ccc(NS(=O)(=O)c3cccs3)cc12 do in these assays?
STAT3 activator: 99; STAT1 act: 102; NF-kB expr up: 0.74; APP 5'UTR act: -8; STAT1 blocker: -3; STAT3 inh: 7

Results for CC(C)c1nnc(NC(=O)c2cccc(NC(=O)C(F)(F)F)c2)s1 ?
STAT3 activator: 103; STAT1 act: 138*; NF-kB expr up: 1; APP 5'UTR act: 65; STAT1 blocker: -45; STAT3 inh: -3

Results for CCOC(=O)c1ccc(N/C=C/C(=O)c2ccco2)cc1 ?
STAT3 activator: 67; STAT1 act: 121; NF-kB expr up: 5.2*; APP 5'UTR act: 126; STAT1 blocker: -22; STAT3 inh: 43

Results for CSc1nc2ccc(NC(=O)c3ccc(F)c(F)c3)cc2s1 ?
STAT3 activator: 93; STAT1 act: 140*; NF-kB expr up: 2.4; APP 5'UTR act: 49; STAT1 blocker: -45; STAT3 inh: 9

How did FC(F)(F)c1nnc2ccc(N3CCOCC3)nn12 do in these assays?
STAT3 activator: 106; STAT1 act: 99; NF-kB expr up: 0.95; APP 5'UTR act: -1; STAT1 blocker: 1; STAT3 inh: -3

Results for CCOC(=O)c1sc2ncnc(NCc3ccco3)c2c1C ?
STAT3 activator: 83; STAT1 act: 94; NF-kB expr up: 1.2; APP 5'UTR act: 9; STAT1 blocker: 6; STAT3 inh: 23

Results for CCN1CCN(c2ccc(NC(=O)c3ccc([N+](=O)[O-])o3)cc2Cl)CC1 ?
STAT3 activator: 98; STAT1 act: 148*; NF-kB expr up: 2.3; APP 5'UTR act: -94; STAT1 blocker: -56; STAT3 inh: 9

How did Clc1ccc(-c2csc(N3CCC(c4ccccc4)C3)n2)cc1 (centres undefined) do in these assays?
STAT3 activator: 101; STAT1 act: 132*; NF-kB expr up: 2.4; APP 5'UTR act: 10; STAT1 blocker: -35; STAT3 inh: 0

What do the screens show for `N#C/C(=N\Nc1ccc(S(=O)(=O)N2CCCCC2)cc1)C(N)=S`?
STAT3 activator: 85; STAT1 act: 95; NF-kB expr up: 0.72; APP 5'UTR act: -12; STAT1 blocker: 6; STAT3 inh: 17

What do the screens show for `Nc1ccc2c(c1)OC1(CCCCC1)O2`?
STAT3 activator: 135*; STAT1 act: 103; NF-kB expr up: 0.97; APP 5'UTR act: 22; STAT1 blocker: -6; STAT3 inh: -32

Results for c1ccc(COc2ccc(-c3csnn3)cc2)cc1 ?
STAT3 activator: 115; STAT1 act: 136*; NF-kB expr up: 3.2; APP 5'UTR act: 24; STAT1 blocker: -40; STAT3 inh: -7

What do the screens show for `CC1(C)CC(=O)c2sc(NC(=O)C(C)(C)C)nc2C1`?
STAT3 activator: 119; STAT1 act: 120; NF-kB expr up: 1.6; APP 5'UTR act: 29; STAT1 blocker: -23; STAT3 inh: -8

Results for CCn1cnc2c(oc3ccccc32)c1=O ?
STAT3 activator: 102; STAT1 act: 100; NF-kB expr up: 1.5; APP 5'UTR act: 2; STAT1 blocker: 1; STAT3 inh: -2

What do the screens show for `O=C(Nc1nnc(-c2ccco2)o1)c1cccc(Cl)c1`?
STAT3 activator: 103; STAT1 act: 98; NF-kB expr up: 1; APP 5'UTR act: -3; STAT1 blocker: 4; STAT3 inh: 2

How did CCOCCCNC(=O)c1ccc2c(c1)OCO2 do in these assays?
STAT3 activator: 106; STAT1 act: 102; NF-kB expr up: 1.7; APP 5'UTR act: 14; STAT1 blocker: -2; STAT3 inh: -5

What do the screens show for `C=CCSc1nc2ccccc2n1C(=O)/C=C/c1cc(OC)c(OC)c(OC)c1`?
STAT3 activator: 91; STAT1 act: 145*; NF-kB expr up: 0.7; APP 5'UTR act: -58; STAT1 blocker: -49; STAT3 inh: 15
